Test results from ChEMBL document CHEMBL3621164, “Discovery of Triazole CYP11B2 Inhibitors with in Vivo Activity in Rhesus Monkeys” (ACS Med Chem Lett, 2015).
Activity calls are given as the source filed them. No cut-off for these calls is given here.

Columns and labels:
[1] = target: T1, Cytochrome P450 11B2, mitochondrial (Homo sapiens, UniProt P19099); assay: Inhibition of human CYP11B2 expressed in V79 cells assessed as aldosterone level after 3 hrs by HTRF assay in presence of 125 nM 11-deoxycorticosterone; type: cell-based
T1 sequence (P19099 whole entry): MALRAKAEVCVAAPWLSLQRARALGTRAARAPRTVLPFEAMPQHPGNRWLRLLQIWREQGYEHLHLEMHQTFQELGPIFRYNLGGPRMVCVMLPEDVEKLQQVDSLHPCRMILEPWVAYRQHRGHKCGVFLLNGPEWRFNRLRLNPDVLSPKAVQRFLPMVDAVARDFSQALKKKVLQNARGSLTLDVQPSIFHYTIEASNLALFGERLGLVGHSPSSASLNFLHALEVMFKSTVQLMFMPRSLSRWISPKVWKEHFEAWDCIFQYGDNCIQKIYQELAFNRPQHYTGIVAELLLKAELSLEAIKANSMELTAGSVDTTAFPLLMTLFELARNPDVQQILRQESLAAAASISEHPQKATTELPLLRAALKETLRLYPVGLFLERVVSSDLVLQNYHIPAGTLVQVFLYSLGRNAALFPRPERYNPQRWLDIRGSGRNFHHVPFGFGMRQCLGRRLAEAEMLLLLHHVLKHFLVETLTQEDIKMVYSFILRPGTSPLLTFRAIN

Rhesus monkey [2] = assay: Dose normalized AUC in rhesus monkey at 2 mg/kg administered through gavage; type: ADME, organism-based, Macaca mulatta; details: in vivo, po
Plasma [3] = assay: Free plasma concentration in rhesus monkey at 0.1 mg/kg, iv measured 90 mins post dose by LC/MS method; type: ADME, organism-based, Macaca mulatta; details: in vivo, 1.5 h
How it was run: (§1)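 Anesthetized rhesus monkeys dosed i.v.; plasma drug concentration measured 90 min postdose. Free (unbound) concentration calculated from total plasma level using the free fraction determined in rhesus plasma.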

Rhesus monkey [4] = assay: Decrease in aldosterone level in rhesus monkey plasma at 1 mg/kg, iv by LC/MS method; type: functional; details: Macaca mulatta
How it was run: (§2)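 Plasma aldosterone and 11-deoxycortisol quantified by LC–MS at time points up to 180 min postdose; AUCs over that period calculated and compared with baseline.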

Rhesus monkey [5] = assay: Effect on 11-deoxycortisol level in rhesus monkey plasma upto 1 mg/kg, iv by LC/MS method; type: functional, organism-based; details: Macaca mulatta; how it was run: as §2
Plasma [6] = assay: Fraction unbound in iv dosed rhesus monkey plasma measured 90 mins post dose by LC/MS method; type: ADME, organism-based, Macaca mulatta; details: in vivo, 1.5 h
[7] = Plasma clearance in Sprague-Dawley rat at 2 mg/kg, po administered through gavage by LC/MS/MS method; type: ADME, organism-based
Plasma [8] = assay: Free plasma concentration in rhesus monkey at 0.3 mg/kg, iv measured 90 mins post dose by LC/MS method; type: ADME, organism-based, Macaca mulatta; details: in vivo, 1.5 h; how it was run: as §1
[9] = Oral bioavailability in rhesus monkey at 2 mg/kg administered through gavage; type: ADME, organism-based, Macaca mulatta; details: in vivo
[10] = Intrinsic clearance in rhesus monkey liver microsomes by LC/MS method; type: ADME, Macaca mulatta
Plasma [11] = assay: Free plasma concentration in rhesus monkey at 1 mg/kg, iv measured 90 mins post dose by LC/MS method; type: ADME, organism-based, Macaca mulatta; details: in vivo, 1.5 h; how it was run: as §1
Plasma [12] = assay: Plasma protein binding in rhesus monkey; type: ADME, cell-free, Macaca mulatta
[13] = Plasma clearance in rhesus monkey at 2 mg/kg administered through gavage by LC-MS/MS method; type: ADME, organism-based, Macaca mulatta; details: po
[14] = Half life in rhesus monkey at 2 mg/kg administered through gavage; type: ADME, organism-based, Macaca mulatta; details: in vivo, po
[15] = Half life in Sprague-Dawley rat at 2 mg/kg, po administered through gavage by LC/MS/MS method; type: ADME, organism-based; details: in vivo
[16] = target: T2, Cytochrome P450 11B2, mitochondrial (Rattus norvegicus, UniProt P30099); assay: Inhibition of rat CYP11B2 expressed in V79 cells assessed as aldosterone level after 3 hrs by HTRF assay in presence of 500 nM 11-deoxycorticosterone; type: cell-based; details: v79, 3 h
T2 sequence (P30099 whole entry): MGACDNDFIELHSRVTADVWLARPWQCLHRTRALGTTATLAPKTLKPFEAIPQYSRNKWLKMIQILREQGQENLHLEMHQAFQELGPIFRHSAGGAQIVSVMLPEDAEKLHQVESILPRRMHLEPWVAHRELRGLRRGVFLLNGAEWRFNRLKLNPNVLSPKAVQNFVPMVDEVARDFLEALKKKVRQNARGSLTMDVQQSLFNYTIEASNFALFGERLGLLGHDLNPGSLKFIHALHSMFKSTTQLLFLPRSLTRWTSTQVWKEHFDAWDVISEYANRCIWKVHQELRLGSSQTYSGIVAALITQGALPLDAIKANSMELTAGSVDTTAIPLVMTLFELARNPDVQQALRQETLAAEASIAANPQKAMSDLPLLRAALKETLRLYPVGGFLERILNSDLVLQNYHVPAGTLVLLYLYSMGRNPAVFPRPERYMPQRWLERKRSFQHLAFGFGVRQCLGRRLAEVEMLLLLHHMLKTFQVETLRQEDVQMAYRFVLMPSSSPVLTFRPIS

[17] = Inhibition of rhesus monkey CYP11B2 expressed in V79 cells assessed as aldosterone level after 3 hrs by HTRF assay in presence of 125 nM 11-deoxycorticosterone; type: cell-based; details: Macaca mulatta, V79, 3 h
Rhesus monkey [18] = assay: Decrease in aldosterone level in iv dosed rhesus monkey plasma by LC/MS method; type: functional, organism-based; details: Macaca mulatta; how it was run: as §2
[19] = Intrinsic clearance in Sprague-Dawley rat liver microsomes by LC/MS method; type: ADME; details: read-out: CLH
[20] = Lipophilicity, log D of the compound by HPLC; type: physicochemical
How it was run: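 Lipophilicity determined experimentally by HPLC.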

[21] = target: T3, Steroid 17-alpha-hydroxylase/17,20 lyase (Homo sapiens, UniProt P05093); assay: Inhibition of human CYP17 expressed in COS7 cells assessed as DHEA level after 3 hrs by EIA assay in presence of 360 nM 17-hydroxypregnenolone; type: cell-based, COS-7
T3 sequence (P05093 whole entry): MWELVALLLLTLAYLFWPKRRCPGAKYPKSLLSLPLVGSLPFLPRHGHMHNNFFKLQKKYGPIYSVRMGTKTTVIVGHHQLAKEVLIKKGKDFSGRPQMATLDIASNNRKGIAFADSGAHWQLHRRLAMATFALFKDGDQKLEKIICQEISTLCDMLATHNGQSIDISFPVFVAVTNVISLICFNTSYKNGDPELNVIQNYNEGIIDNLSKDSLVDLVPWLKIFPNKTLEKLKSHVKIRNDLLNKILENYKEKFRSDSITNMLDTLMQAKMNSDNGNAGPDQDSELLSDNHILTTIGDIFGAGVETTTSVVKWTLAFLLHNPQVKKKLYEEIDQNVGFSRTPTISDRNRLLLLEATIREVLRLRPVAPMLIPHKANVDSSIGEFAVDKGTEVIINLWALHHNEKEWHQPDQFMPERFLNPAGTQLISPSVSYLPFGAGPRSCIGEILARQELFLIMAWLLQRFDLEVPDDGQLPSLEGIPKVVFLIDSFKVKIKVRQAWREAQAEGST

[22] = Inhibition of rhesus monkey CYP11B1; set-up: species or system Macaca mulatta
Rhesus monkey [23] = assay: Decrease in aldosterone level in rhesus monkey plasma at 0.1 mg/kg, iv by LC/MS method; type: functional; details: Macaca mulatta; how it was run: as §2
Rattus norvegicus = assay: Dose normalized AUC in Sprague-Dawley rat at 2 mg/kg, po administered through gavage; type: ADME, organism-based; details: in vivo

- IC50 [1]: 64 nM
- AUC (Rhesus monkey [2]): 16.26 µM·kg·h/mg
- Cp(f) (Plasma [3]): 19 nM
- Fu (Plasma [6]): 31%
- CL/F [7]: 21 mL/min/kg
- Cp(f) (Plasma [8]): 73 nM
- bioavailability [9]: 100%
- CLint scaled [10]: < 20 mL/min/kg
- Cp(f) (Plasma [11]): 279 nM
- PPB (Plasma [12]): 31%
- CL/F [13]: 3 mL/min/kg
- half-life [14]: 7.8 h
- half-life [15]: 1.2 h
- inhibition (INH) [16]: Active
- IC50 [17]: 12 nM
- CLint scaled [19]: < 20 mL/min/kg
- logD [20]: 1.2
- IC50 [21]: > 10000 nM
- IC50 [22]: 3480 nM
- AUC/dose (Rattus norvegicus): 1.88 µM·kg·h/mg
SMILES: Cc1nnc2n1-c1ccc(-c3cncc([C@](C)(O)C(F)(F)F)c3)cc1CC2
- inhibition in vivo at 1 mg/kg (Rhesus monkey [4]): 98%
- Activity (Rhesus monkey [5]): inactive
- inhibition (Rhesus monkey [18]): Dose-dependent effect
- inhibition in vivo at 0.1 mg/kg (Rhesus monkey [23]): 48%
